Legend:
[1] = biological target: T1, 3-hydroxy-3-methylglutaryl-coenzyme A reductase (Homo sapiens) (UniProt P04035); experiment: % control of HMG-CoA reductase activity in CHO-K1 cells at a concentration of 0.5 uM; format: cell-based; details: Cricetulus griseus
T1 sequence (whole entry): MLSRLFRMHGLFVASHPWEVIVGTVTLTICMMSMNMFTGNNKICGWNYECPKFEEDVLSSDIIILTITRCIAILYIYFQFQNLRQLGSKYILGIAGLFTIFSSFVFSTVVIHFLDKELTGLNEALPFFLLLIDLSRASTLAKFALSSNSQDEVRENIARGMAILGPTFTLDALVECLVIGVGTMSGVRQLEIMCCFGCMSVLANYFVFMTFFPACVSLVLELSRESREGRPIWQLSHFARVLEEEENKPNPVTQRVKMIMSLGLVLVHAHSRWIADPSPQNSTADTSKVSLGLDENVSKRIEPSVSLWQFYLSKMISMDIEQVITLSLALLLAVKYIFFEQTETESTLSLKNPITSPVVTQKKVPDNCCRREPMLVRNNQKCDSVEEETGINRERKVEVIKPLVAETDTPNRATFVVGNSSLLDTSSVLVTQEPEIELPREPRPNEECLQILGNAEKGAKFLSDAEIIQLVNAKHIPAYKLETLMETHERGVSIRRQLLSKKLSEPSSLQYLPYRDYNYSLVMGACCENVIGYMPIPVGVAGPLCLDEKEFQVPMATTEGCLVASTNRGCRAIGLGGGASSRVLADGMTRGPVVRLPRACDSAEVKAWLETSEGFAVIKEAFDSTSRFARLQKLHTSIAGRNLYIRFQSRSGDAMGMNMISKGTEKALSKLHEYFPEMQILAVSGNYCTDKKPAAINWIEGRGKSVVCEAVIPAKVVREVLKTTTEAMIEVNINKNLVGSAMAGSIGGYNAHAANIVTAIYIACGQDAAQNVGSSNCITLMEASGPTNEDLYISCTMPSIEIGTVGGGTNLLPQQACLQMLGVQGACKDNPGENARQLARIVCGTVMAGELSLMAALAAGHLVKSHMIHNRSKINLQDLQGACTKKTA
Procedure, shortened: (§1)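 CHO-K1 cells were exposed to the sterol at 0.0–2.5 μM. HMG-CoA reductase specific activity was measured in pmol min⁻¹ mg⁻¹ protein and expressed as % of the activity in sterol-free control cells. Assays were run in triplicate, with variation given as SD.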

[2] = biological target: 3-hydroxy-3-methylglutaryl-coenzyme A reductase (Cricetulus griseus) (UniProt P00347); experiment: % control of HMG-CoA reductase activity in CHO-K1 cells at a concentration of 0.1 uM
[3] = biological target: T1, 3-hydroxy-3-methylglutaryl-coenzyme A reductase (Homo sapiens); experiment: % control of HMG-CoA reductase activity in CHO-K1 cells at a concentration of 1.0 uM; format: cell-based; details: Cricetulus griseus; procedure, shortened: as §1
[4] = biological target: 3-hydroxy-3-methylglutaryl-coenzyme A reductase (Cricetulus griseus) (UniProt P00347); experiment: % control of HMG-CoA reductase activity in CHO-K1 cells at a concentration of 0.0 uM
[5] = biological target: T1, 3-hydroxy-3-methylglutaryl-coenzyme A reductase (Homo sapiens); experiment: % control of HMG-CoA reductase activity in CHO-K1 cells at a concentration of 0.25 uM; format: cell-based; details: Cricetulus griseus; procedure, shortened: as §1
[6] = biological target: T1, 3-hydroxy-3-methylglutaryl-coenzyme A reductase (Homo sapiens); experiment: % control of HMG-CoA reductase activity in CHO-K1 cells at a concentration of 2.5 uM; format: cell-based; details: Cricetulus griseus; procedure, shortened: as §1

Chain of 3-hydroxy-3-methylglutaryl-coenzyme A reductase (Cricetulus griseus) (P00347 whole entry, looked up): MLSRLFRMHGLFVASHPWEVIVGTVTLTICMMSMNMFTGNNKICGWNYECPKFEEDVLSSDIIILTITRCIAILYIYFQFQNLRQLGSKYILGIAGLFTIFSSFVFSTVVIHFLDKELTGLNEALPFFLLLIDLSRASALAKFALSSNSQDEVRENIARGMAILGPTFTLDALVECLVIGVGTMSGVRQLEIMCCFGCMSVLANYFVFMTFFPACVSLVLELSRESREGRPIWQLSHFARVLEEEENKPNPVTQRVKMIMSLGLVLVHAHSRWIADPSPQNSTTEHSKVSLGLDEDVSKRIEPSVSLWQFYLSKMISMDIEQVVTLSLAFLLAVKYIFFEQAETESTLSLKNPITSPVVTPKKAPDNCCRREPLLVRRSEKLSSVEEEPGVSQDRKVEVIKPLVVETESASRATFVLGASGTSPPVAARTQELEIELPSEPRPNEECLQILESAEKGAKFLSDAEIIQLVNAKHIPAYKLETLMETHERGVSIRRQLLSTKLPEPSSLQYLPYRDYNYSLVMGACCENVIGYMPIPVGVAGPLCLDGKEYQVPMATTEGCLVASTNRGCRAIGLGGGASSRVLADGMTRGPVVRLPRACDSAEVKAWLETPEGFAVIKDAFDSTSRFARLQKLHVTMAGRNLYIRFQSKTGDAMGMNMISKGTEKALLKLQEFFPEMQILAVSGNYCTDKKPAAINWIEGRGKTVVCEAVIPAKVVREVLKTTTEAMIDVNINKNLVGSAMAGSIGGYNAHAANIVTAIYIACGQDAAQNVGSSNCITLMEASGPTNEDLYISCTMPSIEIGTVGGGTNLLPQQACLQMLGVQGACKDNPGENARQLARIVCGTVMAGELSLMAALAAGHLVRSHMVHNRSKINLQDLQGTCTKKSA

| Control [1] [%] | Control [2] [%] | Control [3] [%] | Control [4] [%] | Control [5] [%] | Control [6] [%] | Compound |
| --- | --- | --- | --- | --- | --- | --- |
| 42.2 | 61.9 | 35.8 | 100 | 52.1 | 24.4 | CC(C)CCC[C@@H](C)[C@H]1CC(=O)C2=C3CC[C@H]4C[C@@H](O)CC[C@]4(C)[C@H]3CC[C@@]21C |
| 32.2 | 63.4 | 34.2 | 100 | 33.5 | 21.5 | C[C@H](CCCC(C)(C)O)C1CC(=O)C2=C3CCC4CC(O)CCC4(C)C3CCC21C (some centres not stated) |

Source: ChEMBL document CHEMBL1125384, “Inhibitors of sterol synthesis. 3 beta,25-dihydroxy-5 alpha-cholest-8(14)-en-15-one, an active metabolite of 3 beta-hydroxy-5 alpha-cholest-8(14)-en-15-one” (J Med Chem, 1992)
